STAT1 inh = STAT1 signaling inhibitors, primary screen, cell-based, HTS, luciferase reporter. NIH 3T3 STAT1-luciferase reporter, IFN-gamma, luminescence. inhibition, % at 5.5 µM. hit rate 0.35% among 200,000;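 active means inhibition above a set limit, the mean inhibition across all tested compounds plus 3 SD, cut at about 34% in these data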;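 further: 0% = IFN-gamma with DMSO and 100% = IFN-gamma with 300 µM nifuroxazide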
APP 5'UTR act = activators of APP 5'UTR luciferase reporter, primary screen, SH-SY5Y cells. SH-SY5Y APP 5'UTR luciferase reporter, luminescence; zero percent = DMSO vehicle wells. activation, % at 2 µM. hit rate 1% among 190,000. AID 1276, 2008;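 active means activation above a set limit, based on mean plus 3 SD of controls, cut at about 140% in these data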
STAT1 act = STAT1 signaling activators, primary screen, cell-based, HTS, luciferase reporter | activation (% of control), % at 5.5 µM | NIH 3T3 STAT1-luciferase reporter, IFN-gamma, luminescence; 100% = IFN-gamma alone, no compound | hit rate 2.6% among 200,000;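 active means activation above the screen-wide mean activation plus 3 SD, cut at about 130% in these data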;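 further: raw ratio to IFN-gamma control signal so 100% means no change and 0% no light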
STAT3 activator = IL-6 driven STAT3 reporter potentiators, primary screen, U3A cells, luciferase, luminescence, MLSCN library; hit rate 0.91% among 190,000; activation (% of control), % at 5.6 µM; IL-6 STAT3-luciferase reporter; 100% = signal with IL-6 EC80 alone;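 active means activation above the screen-wide mean of compound activation plus 3 SD, cut at about 130% in these data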;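 further: 0% = background luminescence of wells with medium and substrate only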
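system = STAT3-luciferase reporter U3A cells | reagent = IL-6 stimulus at 33 ng/mL final | timing = 1 h compound pre-exposure, 6 h IL-6 stimulation, 37 °C | measured by = luminescence | evaluation = % activation versus median of IL-6-stimulated wells | control set = IL-6-only wells as 100% reference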
STAT3 inh = IL-6 driven STAT3 reporter inhibitors, primary screen, U3A cells, luciferase, luminescence, MLSCN library; IL-6 STAT3-luciferase reporter; host cell line lacks STAT1; AID 862, 2007; hit rate 0.89% among 190,000; inhibition, % at 5.5 µM;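 active means inhibition above the mean inhibition across all screened compounds plus 3 SD, cut at about 44% in these data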;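 further: 0% = DMSO only wells and 100% = 100 µM nifuroxazide control wells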
NF-kB expr up = activators of NF-kB expression in neurons, primary screen, cell-based, HTS; human neuronal cells, NF-kB reporter expression; stronger effect = higher value; fold change at 12.5 µM; hit rate 1.6% among 190,000; AID 1239, 2008; in the data active means fold change above about 3.3
An asterisk follows results filed as active; · = no result shown. Sampled rows, rich in hits. Any-hit rate of the full collection: about 4.9%.

SMILES | STAT1 inh | APP 5'UTR act | STAT1 act | STAT3 activator | STAT3 inh | NF-kB expr up
Clc1ccc(N/N=C/c2ccncc2)cc1Cl | -26.9 | 76.0 | 124.3 | 82.2 | 23.0 | 1.66
Cc1nc2nc(-c3ccccc3)cn2nc1C | -26.4 | 97.7 | 122.5 | 103.4 | 0.4 | 4.74*
N#C/C(=C\c1ccc([N+](=O)[O-])cc1)c1ccccn1 | -35.5 | 25.1 | 131.8* | 83.0 | 22.0 | 2.59
C=CCNc1nc(-c2ccc(O)c(C(N)=O)c2)cs1 | -8.0 | 3.1 | 101.2 | 93.8 | 7.5 | 1.07
COc1ccc(Cl)cc1C(=O)NNC(=O)c1cccc([N+](=O)[O-])c1 | -2.0 | 5.1 | 99.2 | 84.6 | 22.9 | 1.04
COc1ccc(/C(N)=N/OC(=O)Cc2cccs2)cc1OC | -12.2 | 19.9 | 110.9 | 97.6 | 5.5 | 1.96
Fc1ccc(COc2cccc3cccnc23)cc1 | -35.1 | 39.4 | 129.0* | 96.6 | 8.9 | 1.96
COc1ccccc1CNS(=O)(=O)N(C)C | -17.9 | 20.1 | 114.4 | 97.3 | 11.4 | 1.13
COc1ccc(S(=O)(=O)N2Cc3ccccc3CC2C(=O)Nc2nccs2)cc1OC (configuration not stated) | -16.8 | 162.9* | 115.5 | 129.7 | -30.1 | 1.35
NS(=O)(=O)c1cccc(NC(=O)c2cc3ccccc3o2)c1 | -17.2 | 16.8 | 113.8 | 86.7 | 18.7 | 1.28
Nc1nc(-c2ccc3c(c2)CCCC3)cs1 | -38.3 | 95.4 | 136.5* | 95.5 | 11.5 | 5.26*
Cc1cc2nc(-c3cccnc3SCC(=O)NCc3ccco3)[nH]c2cc1C | 0.9 | 119.3 | 99.2 | 84.4 | 23.7 | 5.27*
COC(=O)CSc1nc2ccccc2o1 | -10.9 | 0.4 | 109.9 | 105.5 | -2.6 | 0.97
CCCCCOC(=O)c1[nH]c2c(c1C)C(=O)CC(c1ccco1)C2 (configuration not stated) | -2.0 | -95.3 | 101.8 | 121.1 | -24.7 | 5.16*
Cc1ccc(-c2nc3ccccc3[nH]2)s1 | -25.4 | 113.9 | 123.1 | 82.0 | 27.1 | 5.55*
O=C(COC(=O)c1ccc2c(c1)OCO2)NCc1ccc(Cl)cc1 | -1.6 | 4.1 | 101.4 | 98.2 | 6.0 | 1.02
COC(=O)c1ccc(OC(=O)c2ccccn2)cc1 | -3.9 | -8.1 | 104.2 | 102.0 | 4.1 | 1.1
Oc1ccc(N=C/C=C/c2ccc(Br)cc2)cc1-c1nc2ccccc2s1 | -25.5 | 34.7 | 122.7 | 110.6 | -14.3 | 1.8
S=C(NCCc1ccccc1)Nc1cnc2ccccc2c1 | -29.1 | -1.5 | 124.8 | 96.4 | 7.9 | 1.81
O=C(CN1CCN(c2ccccc2F)CC1)N1N=CCC1c1ccccc1 (configuration not stated) | 9.7 | 1.6 | 91.3 | 96.2 | 7.1 | 1.08
O=C(Nc1ccc2c(c1)CCC2)C1CCCN(c2ncccn2)C1 (configuration not stated) | -47.5 | 58.9 | 144.0* | 105.7 | -2.1 | 2.65
C/C(=N\N(Cc1ccccc1)c1ccccc1)c1cccnc1 | -1.5 | 7.5 | 101.1 | 101.5 | 5.8 | 1.03
Oc1ccc(N=Cc2ccc(OCc3ccccc3)cc2)cc1 | -44.3 | 33.1 | 142.4* | 103.3 | -1.5 | 3.16
Fc1ccc(N/N=C/C=C/c2ccccc2)c(F)c1 | -41.3 | 53.9 | 137.0* | 98.6 | 2.5 | 2.28
Cc1cc2nc(CN(C)Cc3c(C(=O)N(C)C)nc4ccc(Cl)cn34)[nH]c2cc1C | -7.4 | 3.1 | 105.0 | 102.6 | -0.6 | 0.89
SMILES | STAT1 inh | APP 5'UTR act | STAT1 act | STAT3 activator | STAT3 inh | NF-kB expr up
O=C1CCNc2cc3ccccc3cc21 | -0.6 | -5.3 | 100.5 | 137.1* | -40.0 | 0.71
CC(=O)c1c(C)[nH]c(C(=O)Nc2ccc(C)c(C)c2)c1C | -41.5 | · | 138.3* | 79.9 | 29.3 | 3.77*
O=C(c1ccncc1)c1ccc(NC(=O)c2cccs2)cc1 | 8.3 | 14.7 | 90.9 | 85.2 | 20.2 | 1.82
Cc1cc(C)n2nc(C(=O)NCc3ccccc3)cc2n1 | 2.3 | 6.2 | 97.9 | 102.5 | 2.1 | 1.31
CCC(=O)Oc1ccc(NC(=O)c2ccco2)cc1 | 1.6 | 14.3 | 99.0 | 103.4 | -1.6 | 1.32
Cc1ccccc1NC(=O)/C=C/c1cccs1 | -34.4 | 59.8 | 129.0* | 95.4 | 10.3 | ·
O=c1c2ccccc2nc(SCCN2CCCCC2)n1CCc1ccccc1 | -0.9 | -12.1 | 99.8 | 104.8 | -4.2 | 1.03
Cc1ccc(-c2nnc(-c3cccs3)o2)cc1 | -28.2 | 140.5* | 127.1 | 76.9 | 28.8 | 5.48*
Cc1ccsc1C(=O)OCC(=O)N1CCc2ccccc2C1 | -49.3 | 63.0 | 144.1* | 91.5 | 16.4 | 1.09
CCNC(=O)Nc1ccc(-n2nc(C)c(C(=O)OCC)c2C)nc1 | 0.1 | -1.0 | 98.6 | 100.1 | 1.1 | 1.2
O=C(/C=C/NNC(=O)c1ccc(Cl)cc1)c1ccccc1 | -36.1 | 1.2 | 133.2* | 104.8 | -1.7 | 0.91
c1ccc(Sc2cnc3ccccc3n2)cc1 | -36.0 | 38.1 | 133.6* | 110.1 | -12.3 | 1.56
Cc1cc(NCCCn2ccnc2)n2ncc(-c3ccc(Cl)cc3)c2n1 | -61.9 | 253.3* | 155.7* | 152.2* | -61.0 | 1.34
CCc1ccc(-c2cn3nc(C)c(C)nc3n2)cc1 | 85.1* | 2.0 | 22.3 | 11.7 | 110.5* | 2.9
N/C(=N\N=C\c1ccc(O)cc1)c1nonc1N | -17.6 | 91.4 | 115.3 | 74.6 | 32.8 | 5.13*
O=C(/C=C/Sc1ccccc1)c1ccc(Cl)cc1 | -25.2 | -5.4 | 123.2 | 89.9 | 13.8 | 6.25*
Cc1cc(C)n(-c2ccc(C(=O)OCC(=O)Nc3ccc(Cl)cc3[N+](=O)[O-])cc2)n1 | -0.7 | 25.5 | 100.6 | 110.2 | -9.9 | 1.03
O=C1/C(=C/c2ccc(N3CCCC3)cc2)NC(=S)N1C1CC1 | -17.1 | 34.7 | 115.7 | 90.6 | 10.0 | 0.89
Cc1cccc(NC(=O)C2CC(=O)N(c3ccccc3)C2)c1C (configuration not stated) | 0.8 | 2.3 | 99.3 | 97.9 | 4.1 | 0.9
O=C(N/N=C/C=C\c1ccccc1[N+](=O)[O-])c1ccncc1 | 4.9 | -6.2 | 93.6 | 94.6 | 9.6 | 0.91

Source: PubChem (several laboratories)
